The IC50 is the concentration needed to halve the response being measured. Low values mean inhibition by little substance, high ones a need for much substance.

We go through nine compounds from ChEMBL document CHEMBL3232958, “Antiproliferative and uncoupling effects of delocalized, lipophilic, cationic gallic acid derivatives on cancer cell lines. Validation in vivo in singenic mice” (J Med Chem, 2014).

SMILES strings stand for the structures. The source made the active and inactive calls. No cut-off for these calls is given here. Where only a bound is given, the exact number is not on record here.

Series [1] concerns TA3/Ha. Nature of the series: Induction of NAD(P)H oxidation in mouse TA3/Ha cells assessed as reduction of NAD(P)H/NAD(P)+ ratio at 12 uM by spectrofluorometer analysis. Type of series: functional, cell-based. A digest of the protocol: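 Intact TA3 tumour cells, 2.5 mg protein/mL, in PBS pH 7.4 with 2.5 mM glutamine as substrate. Stirred and thermostatted at 25 °C. NAD(P)H autofluorescence (ex 340, em 420 nm) recorded as a time course by spectrofluorometer. Rotenone, FCCP or cation added during the trace.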

The subject of series [2] is TA3/Ha. The experiment in a line: Decrease of mitochondrial transmembrane potential in mouse TA3/Ha cell mitochondria at 0.2 nmol after 5 mins by safranin and JC-1 staining. Type of series: functional. A digest of the protocol:
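Mitochondria isolated from TA3/Ha tumour cells (washed, BSA-free), 1.0 mg/mL protein. Safranin 20 μM, read 5 min; then 2 mM glutamate + 2 mM malate, read 5 min; then cation added. ΔΨm followed as ΔA511−533nm spectrophotometrically.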

Series [3] has as its system TA3/Ha. The experiment in a line: Induction of apoptosis in mouse TA3/Ha cells assessed as caspase 3 activation at 0.5 uM after 24 hrs by Western blot analysis. Type of series: functional, cell-based. A digest of the protocol: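 Caspase 3 measured by Western blot. RIPA lysates, 50 μg protein run on 12% SDS–PAGE. Anti-caspase 3 (1:1000) and tubulin loading control (1:10000) overnight at 4 °C; HRP secondary for 2 h. ECL detection and densitometry.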
Background: In western blotting, separated proteins are transferred to a membrane and probed.

Series [4] concerns TA3/Ha. Nature of the series: Induction of apoptosis in mouse TA3/Ha cells assessed as early stage apoptotic cells at 0.5 uM after 24 to 48 hrs using annexin V/propidium iodide staining by flow cytometry. Type of series: functional, cell-based. A digest of the protocol: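 Annexin V-FITC/PI flow cytometry on 1 × 10^5 cells/mL treated for 24 and 48 h at 37 °C, 5% CO2. 5 min staining at room temperature; 5000 events recorded. Early apoptosis scored as annexin V+/PI−. Staurosporine 10 μM as positive control; at least three experiments, ANOVA with Bonferroni test.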
(A flow cytometer gives signals particle by particle.)

Series [5] deals with CCRF-CEM. Nature of the series: Cytotoxicity against human CCRF-CEM cells after 48 hrs by neutral red assay. Type of series: functional, cell-based. The procedure, abridged: (§1)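 Neutral red uptake after 48 h exposure at 37 °C, 5% CO2. Seeding: 1 × 10^5 cells/mL for TA3, TA3-MTX-R and CCRF-CEM; 4 × 10^4 cells/mL for MM3MG. Dye at 100 μg/mL for 2 h, then ethanol/acetic acid extraction and absorbance at 540 nm. IC50 from variable-slope sigmoidal dose–response fit; at least three independent experiments in triplicate, mean ± SEM.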

Series [6] concerns TA3/Ha. Nature of the series: Reduction of ATP level in mouse TA3/Ha cells at 1 to 20 uM after 2 hrs by CellTiter-Glo luminescent assay. Type of series: functional, cell-based. The procedure, abridged: (§2)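 CellTiter-Glo luminescence on 2 × 10^5 cells/mL incubated with cation for 2 h. Aliquot held 10 min at room temperature in the dark before reading; at least three experiments.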
A general note: In ATP-based viability assays light output follows the ATP content of the culture.

The nature of series [7]: Cytotoxicity against mouse multidrug-resistant TA3-MTX-R cells after 48 hrs by neutral red assay. Type of series: functional, cell-based. The procedure, abridged: as §1
Series [8] is described as follows: Cytotoxicity against mouse MM3MG cells after 48 hrs by neutral red assay. The series is classed as cell-based. A digest of the protocol: as §1
Series [9] can be described thus: Uncoupling respiration effect in mouse TA3/Ha cells after 2 mins by polarographic analysis in presence of FCCP. The series is classed as functional. The procedure, abridged:
(§3)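 Polarographic respiration of digitonin-permeabilized cells (0.013 μg/mg protein; 2.5 mg protein/mL) in PBS pH 7.4 with 10 mM succinate and 1 μg/mL oligomycin. Cations added in 3 μL DMSO. Atractyloside 5 nmol/mg protein was added before succinate. FCCP added at the end: 0.15 μM for TA3, 0.25 μM for TA3-MTX-R. Slope and K0.5 taken from log–log linear regression; at least three experiments.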

Series [10] in a line: Toxicity in mouse TA3/Ha cells assessed as cell membrane integrity after 24 hrs using propidium iodide by flow cytometry. The series is classed as cell-based. The following applies: 2 to 4 h, in the assay text read “after 2 to 4 hrs” for “after 24 hrs”. A digest of the protocol:
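Membrane integrity by PI uptake on flow cytometry. Cells were seeded, grown for 24 h at 37 °C, 5% CO2, then given fresh medium with cation for 2 and 4 h before PI was added. Mean ± SEM of at least three experiments.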

Series [11] has as its system TA3/Ha. Nature of the series: Cytotoxicity against mouse TA3/Ha cells up to 24 hrs by lactate dehydrogenase assay. Type of series: functional, cell-based. The procedure, abridged: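 LDH release measured with a kit on 2 × 10^5 cells/mL incubated at 37 °C, 5% CO2, 90% humidity. Supernatant taken after centrifugation at 600g for 3 min, then 30 min with reaction mix at room temperature; absorbance read at 450 nm.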

The subject of series [12] is TA3/Ha. Nature of the series: Reduction of ATP level in mouse TA3/Ha cells after 2 hrs by CellTiter-Glo luminescent assay. The series is classed as functional, cell-based. A digest of the protocol: as §2
Series [13] deals with TA3/Ha. Nature of the series: Increase of oxygen consumption in mouse TA3/Ha cell mitochondria using glutamate and malate as substrate at 10^-4 M after 2 mins by polarographic analysis. Type of series: functional. The procedure, abridged: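 Clark electrode polarography of isolated mitochondria (1.0 mg/mL) at 25 °C. Medium: sucrose/KCl, 3 mM phosphate, Hepes pH 7.0, 2 mM MgCl2. Substrates 2 mM glutamate + 2 mM malate; 0.5 mM ADP, oligomycin and KCN also used.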

Series [14] can be described thus: Cytotoxicity against mouse TA3/Ha cells after 48 hrs by neutral red assay. The series is classed as functional, cell-based. A digest of the protocol: as §1
Series [15] is described as follows: Uncoupling respiration effect in mouse TA3-MTX-R cells after 2 mins by polarographic analysis in presence of FCCP. Type of series: functional. A digest of the protocol: as §3

Consider `C=C(C)[C@H]1Cc2c(ccc3c2O[C@@H]2COc4cc(OC)c(OC)cc4[C@@H]2C3=O)O1`, for which, in series [1], the result was Active.

On to `N#CC(C#N)=NNc1cccc(Cl)c1`, for which, in series [2], the outcome was Active.

For the compound `O=C(OCCCCCCCC[P+](c1ccccc1)(c1ccccc1)c1ccccc1)c1cc(O)c(O)c(O)c1.[Br-]`, the outcome in series [3] was inactive. In addition, the result in series [4], in series [6], in series [11] and in series [13] was Active. Also, the IC50 in series [5] is 34.6 µM; in series [7], 14.4 µM; in series [8], 29.4 µM; in series [14] it was 13.4 µM. Moreover, the K0.5 is on record as 2.25 ×10⁻⁴ M in [9] and 1.91 ×10⁻⁴ M in [15]. Besides, the Activity entry in [10] was “Non-toxic”; in [12], “Dose-dependent effect”.

Regarding `c1ccc(P(c2ccccc2)c2ccccc2)cc1`, the half-inhibitory concentration (IC50) in series [5] was 184 µM; in [7], over 200 µM; in series [8], over 200 µM; in series [14], 190 µM.

Consider `O=C(O)c1cc(O)c(O)c(O)c1` [GALLIC ACID], for which the IC50 in [5] was over 200 µM; in series [7], 160 µM; in series [8] it was over 200 µM; in series [14], 163 µM.

As to `CCCCCCCCOC(=O)c1cc(O)c(O)c(O)c1` [OCTYL_GALLATE], the 50% inhibitory concentration (IC50) in [5] is 58.5 µM; in series [7], 29.8 µM; in series [8], over 200 µM; in series [14] it was 35.9 µM.

Turning to `O=C(OCCCCCCCCCCC[P+](c1ccccc1)(c1ccccc1)c1ccccc1)c1cc(O)c(O)c(O)c1.[Br-]`, the outcome in [3] was inactive. In addition, the outcome in series [4], in series [6] and in series [11] was Active. Further, the IC50 in series [5] worked out at 19.8 µM; in series [7] it was 3.7 µM; in series [8], 14.3 µM; in [14], 6.4 µM. Also, the Activity entry in series [10] was “Non-toxic”; in series [12], “Dose-dependent effect”.

As to `CCCCCCCCCCCCOC(=O)c1cc(O)c(O)c(O)c1` [DODECYL GALLATE], the half-maximal inhibitory concentration (IC50) in series [5] is 15.5 µM; in series [7], 3 µM; in series [8], 30 µM; in [14], 7.06 µM.

As for `O=C(OCCCCCCCCCCCC[P+](c1ccccc1)(c1ccccc1)c1ccccc1)c1cc(O)c(O)c(O)c1.[Br-]`, in series [3], the result was inactive. The result in series [4], in [6] and in [11] was Active. Also, the IC50 in [5] is 0.58 µM; in series [7], 1.2 µM; in series [8], 1.38 µM; in series [14], 0.74 µM. Moreover, the K0.5 in series [9] was 2.9 ×10⁻⁵ M; in series [15] it was 3.1 ×10⁻⁵ M. In addition, the Activity entry was “Non-toxic” in series [10] and “Dose-dependent effect” in series [12].
